From article PMC8434889 (Bioorganic Chemistry, 2021)

How the values were obtained:
[1] = target: SARS-Cov2 spike glycoprotein (Severe acute respiratory syndrome coronavirus 2, UniProt P0DTC2); assay: cell-based; assay type: cell-based, SARS-CoV-2
[2] = Splenocytes cytotoxicity; assay type: cell-based; details: female, BALB/c, mouse, murine splenocytes
Outline: (§1)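 MTT assay after 48 h culture in triplicate with or without test compound. Cells: 8 × 10^5 BALB/c splenocytes or 1 × 10^5 RAW264.7 cells. MTT reagent (5 mg/mL) added 4 h before end of culture; formazan dissolved in DMSO; absorbance at 570 nm. CC50 from log(inhibitor)–normalized response nonlinear fit.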

[3] = tested on: Con A-induced T cell proliferation of murine splenocytes; assay: Con A-induced T-cell proliferation; assay type: cell-based, mouse; details: 48 h; for IC50: Mus musculus, T-cell, read-out: Con A-induced T-cell proliferation IC50
Outline: (§2)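 Splenocytes from 6–8-week-old female BALB/c mice, with erythrocytes lysed in NH4Cl/Tris buffer (pH 7.2), in RPMI 1640 with 10% FBS and penicillin/streptomycin. Cells at 5 × 10^5 in triplicate for 48 h with or without test compound (DMSO stock diluted in medium). Stimulation: ConA 1 μg/mL for T cells or LPS 10 μg/mL for B cells. [3H]thymidine 0.5 μCi/well pulse for 8 h, filter harvest, scintillation counting. IC50 from log(inhibitor)–normalized response nonlinear fit.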

[4] = tested on: LPS-induced B cell proliferation of murine splenocytes; assay: LPS-induced B-cell proliferation; assay type: cell-based, mouse; details: 48 h; for IC50: Mus musculus, B-cell, read-out: LPS-induced B-cell proliferation IC50
Outline: as §2

[5] = tested on: IFN-γ; assay: Con A-induced cytokine production in splenocytes, IFN-γ; assay type: cell-based; details: Mus musculus, Splenocyte, 48 h, read-out: IC50 IFN-γ
[6] = tested on: IL-17; assay: Con A-induced cytokine production in splenocytes, IL-17; assay type: cell-based; details: Mus musculus, Splenocyte, 48 h, read-out: IC50 IL-17
[7] = tested on: IL-6; assay: Con A-induced cytokine production in splenocytes, IL-6; assay type: cell-based; details: Mus musculus, Splenocyte, 48 h, read-out: IC50 IL-6
[8] = tested on: IL-6; assay: LPS-induced cytokine production in splenocytes, IL-6; assay type: cell-based; details: Mus musculus, Splenocyte, 48 h, read-out: IC50 IL-6
[9] = tested on: IL-1β; assay: LPS-induced cytokine production in splenocytes, IL-1β; assay type: cell-based; details: Mus musculus, Splenocyte, 48 h, read-out: IC50 IL-1β
[10] = Cytotoxicity in RAW264.7 cell; assay type: cell-based; details: mouse, RAW264.7 macrophage cells
Outline: as §1

[11] = tested on: IL-6; assay: LPS-induced cytokine production in RAW264.7 cell, IL-6; assay type: cell-based; details: Mus musculus, RAW264.7, 48 h, read-out: IL-6 IC50
Outline: (§3)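 Murine RAW264.7 macrophages grown in DMEM with 10% FBS, 2 mM L-glutamine and penicillin/streptomycin at 37 °C, 5% CO2. Cells at 1 × 10^5 in triplicate with or without test compound, then LPS 10 μg/mL for 48 h. Supernatant IL-1β, IL-6 and TNF-α by ELISA. IC50 from log(inhibitor)–normalized response nonlinear fit.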

[12] = tested on: IL-1β; assay: LPS-induced cytokine production in RAW264.7 cell, IL-1β; assay type: cell-based; details: Mus musculus, RAW264.7, 48 h, read-out: IL-1β IC50
Outline: as §3

[13] = tested on: TNF-α; assay: LPS-induced cytokine production in RAW264.7 cell, TNF-α; assay type: cell-based; details: Mus musculus, RAW264.7, 48 h, read-out: TNF-α IC50
Outline: as §3

[14] = in vitro; details: human
[15] = tested on: Huh7 cell; details: read-out: Huh7 cell CC50; MTT, 2 days

| Structure (SMILES) | 2019nCoV-S-HIV EC50 [1] | EC50 [1] [µM] | CC50 at 48 h [2] [µM] | IC50 [3] [µM] | IC50 [4] [µM] | IC50 [5] [µM] | IC50 [6] [µM] | IC50 [7] [µM] | IC50 [8] [µM] | IC50 [9] [µM] | CC50 at 48 h [10] [µM] | IC50 [11] [µM] | IC50 [12] [µM] | IC50 [13] [µM] | CC50 [14] [µM] | Con A-induced T-cell proliferation IC50 ([3]; murine splenocytes, Con A 1 μg/mL) | LPS-induced B-cell proliferation IC50 ([4]; murine splenocytes, LPS 10 μg/mL) | CC50 [15] [µM] |
| --- | --- | --- | --- | --- | --- | --- | --- | --- | --- | --- | --- | --- | --- | --- | --- | --- | --- | --- |
| CCN(CCO)CCCC(C)Nc1ccnc2cc(Cl)ccc12 (centres unmarked) [Compound 2, hydroxychloroquine, reference compound] | ineffective | > 80 | 26.8 ± 2.81 | 18.2 ± 1.45 | 14.2 ± 0.21 | 0.44 ± 0.01 | 0.62 ± 0.23 | 5.78 ± 2.39 | 0.86 ± 0.57 | 1.49 ± 0.32 | 25.3 ± 4.38 | 16.5 ± 0.55 | 3.51 ± 0.15 | 10 ± 2.97 | > 80 | – | – | – |
| CCN(CC)CCCC(C)Nc1ccnc2cc(Cl)ccc12 (centres unmarked) [Compound 1, chloroquine, reference compound] | – | – | 25.5 ± 2.47 | 15.27 ± 0.13 | 14.6 ± 0.56 | 0.65 ± 0.31 | 0.65 ± 0.28 | 7.2 ± 1.49 | 0.81 ± 0.78 | 0.48 ± 0.34 | 21.9 ± 3.59 | 14.6 ± 1.27 | 2.72 ± 0.75 | 35 ± 18.7 | 26.4 | – | – | – |
| CCN(CCCC(C)Nc1ccnc2cc(Cl)ccc12)CCNC(=O)C(F)(F)C1CCNCC1 (centres unmarked) [Compound 8, N-(2-((4-((7-Chloroquinolin-4-yl)amino)pentyl)(ethyl)amino)ethyl)-2,2-difluoro-2-(piperidin-4-yl)acetamide] | – | 31.6 | 71.6 ± 3.47 | 45.4 ± 1.43 | 28.3 ± 6.13 | – | – | – | – | – | – | – | – | – | 27.3 | – | – | – |
| CCN(CCCC(C)Nc1ccnc2cc(Cl)ccc12)CCNC1CNC1 (centres unmarked) [Compound 5, N^1-(2-(Azetidin-3-ylamino)ethyl)-N^4-(7-chloroquinolin-4-yl)-N^1-ethylpentane-1,4-diamine] | – | > 80 | > 250 | > 250 | > 250 | – | – | – | – | – | – | – | – | – | > 80 | lost activity completely | lost activity completely | – |
| CCN(CCCC(C)Nc1ccnc2cc(Cl)ccc12)CCNC(=O)C(F)(F)C1CCN(CCOCCOC)CC1 (centres unmarked) [Compound 10, N-(2-((4-((7-Chloroquinolin-4-yl)amino)pentyl)(ethyl)amino)ethyl)-2,2-difluoro-2-(1-(2-(2-methoxyethoxy)ethyl)piperidin-4-yl)acetamide] | – | 5.53 | 8.1 ± 0.77 | 4.27 ± 0.33 | 1.42 ± 0.15 | 0.61 ± 0.34 | 0.25 ± 0.03 | 2.7 ± 1.16 | 1.48 ± 0.81 | 0.003 ± 0.002 | 125 ± 45.7 | 2.52 ± 0.36 | 1.81 ± 0.83 | 24.4 ± 6.05 | – | – | – | 5.75 |
| CCN(CCCC(C)Nc1ccnc2cc(Cl)ccc12)CCNC(=O)CCOCCOCCOCCOCCOCC(=O)Nc1ccc2c(c1)OC(F)(F)O2 (centres unmarked) [Compound 15, N^18-(2-((4-((7-Chloroquinolin-4-yl)amino)pentyl)(ethyl)amino)ethyl)-N1-(2,2-difluorobenzo[d][1,3]dioxol-5-yl)-3,6,9,12,15-pentaoxaoctadecanediamide] | marginal potency | 20.4 | 6.07 ± 0.4 | 1.32 ± 0.06 | 1.44 ± 0.56 | 1.67 ± 0.44 | 1.76 ± 0.72 | 0.47 ± 0.16 | 1.51 ± 0.53 | 3.34 ± 0.62 | – | 9.63 ± 3.75 | 3.84 ± 1.25 | 10.7 ± 3.99 | 21.7 | – | – | – |
| CCN(CCCC(C)Nc1ccnc2cc(Cl)ccc12)CCNC(=O)C(F)(F)C1CCN(CC(O)C(F)(F)F)CC1 (centres unmarked) [Compound 9, N-(2-((4-((7-Chloroquinolin-4-yl)amino)pentyl)(ethyl)amino)ethyl)-2,2-difluoro-2-(1-(3,3,3-trifluoro-2-hydroxypropyl)piperidin-4-yl)acetamide] | – | 32.8 | 5.71 ± 1.04 | 2.85 ± 0.49 | 1.07 ± 0.23 | 1.23 ± 0.23 | 1.04 ± 0.2 | 0.16 ± 0.08 | 0.01 ± 0.01 | 0.21 ± 0.08 | 48.64 ± 0.18 | 1.61 ± 0.25 | 0.72 ± 0.17 | 15.9 ± 0.45 | – | – | – | 16.7 |
| CCN(CCCC(C)Nc1ccnc2cc(Cl)ccc12)CCNC12CC(N)(C1)C2 (centres unmarked) [Compound 6, N^1-(2-((4-((7-Chloroquinolin-4-yl)amino)pentyl)(ethyl)amino)ethyl)bicyclo[1.1.1]pentane-1,3-diamine] | – | 40.5 | 32.4 ± 6.22 | 16.7 ± 0.34 | 15.2 ± 0.46 | – | – | – | – | – | – | – | – | – | 24.9 | – | – | – |
| CCN(CCCC(C)Nc1ccnc2cc(Cl)ccc12)CCNC(=O)C(F)(F)C1CCN(C(=O)C2OC(OC)C3OC(C)(C)OC23)CC1 (centres unmarked) [Compound 11, N-(2-((4-((7-Chloroquinolin-4-yl)amino)pentyl)(ethyl)amino)ethyl)-2,2-difluoro-2-(1-(6-methoxy-2,2-dimethyltetrahydrofuro[3,4-d][1,3]dioxole-4-carbonyl)piperidin-4-yl)acetamide] | – | 25.2 | 11.24 ± 0.08 | 2.49 ± 0.11 | 2.99 ± 0.73 | 0.35 ± 0.18 | 0.17 ± 0.06 | 0.45 ± 0.18 | 0.17 ± 0.11 | 0.04 ± 0.03 | 47.71 ± 0.15 | 1.87 ± 0.44 | 1.19 ± 0.41 | 4.41 ± 1.66 | – | – | – | 16.9 |
